Type in all cases: functional
For one experiment, the system named is NCI-H23. As to the kind of experiment: Growth inhibition of human NCI-H23 cells after 48 hrs by Sulforhodamine B assay. The following applies: NCI-H23, 48 h. The method in brief: (§1)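 Cells were preincubated 24 h at 37 °C, 5% CO2, and a time-zero plate was TCA-fixed. Five concentrations were made by serial dilution from a DMSO stock (400-fold the top concentration) and incubated 48 h. Adherent cells were fixed with 10% final TCA and suspension cells with 16%. Plates were stained with 0.4% SRB and read at 515 nm. GI50 is the concentration giving 50% reduction in net protein increase versus control.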
A general note: The SRB assay estimates cell density from bound dye.

The next experiment deals with COLO 205. As to the kind of experiment: Growth inhibition of human COLO205 cells after 48 hrs by Sulforhodamine B assay. As to conditions: COLO 205, 48 h. The essentials: (§2)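 Five-concentration SRB assay using 10-fold or ½-log serial dilutions from a DMSO stock. Exposure is 48 h at 37 °C in 5% CO2 after 24 h preincubation. TCA fixation is followed by SRB staining and a reading at 515 nm. Percentage growth is computed from time-zero, control and treated absorbances. GI50 is the concentration where [(Ti−Tz)/(C−Tz)]×100 = 50, read from the plot against log concentration.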

The test system of a further experiment is HT-29. As to the kind of experiment: Growth inhibition of human HT-29 cells after 48 hrs by Sulforhodamine B assay. As to conditions: HT-29, 48 h. The essentials:
as §2

For a further experiment, the system named is OVCAR-3. As to the kind of experiment: Growth inhibition of human OVCAR3 cells after 48 hrs by Sulforhodamine B assay. The following applies: OVCAR-3, 48 h. The essentials:
as §1

The next experiment relates to CAKI-1. As to the kind of experiment: Growth inhibition of human CAKI-1 cells after 48 hrs by Sulforhodamine B assay. The following applies: CAKI-1, 48 h. The essentials:
as §2

Another experiment relates to UO-31. As to the kind of experiment: Growth inhibition of human UO31 cells after 48 hrs by Sulforhodamine B assay. The following applies: UO-31, 48 h. The method in brief:
(§3)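 Five-concentration stage in the […]-cell-line panel, using 10-fold or ½-log serial dilutions made from a DMSO stock (400-fold). Cells were preincubated 24 h at 37 °C, then drug-exposed 48 h. A time-zero plate was fixed with TCA at dosing, adherent cells were fixed with cold TCA (10% final), and protein was stained with SRB, absorbance 515 nm. GI50 was where [(Ti−Tz)/(C−Tz)]×100 = 50, from the percent growth vs log concentration plot, expressed as log10 GI50.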

The next experiment has as its system MDA-MB-231. As to the kind of experiment: Growth inhibition of human MDA-MB-231 cells after 48 hrs by Sulforhodamine B assay. As to conditions: MDA-MB-231, 48 h. The essentials:
as §2

For a further experiment, the system named is KM12. As to the kind of experiment: Growth inhibition of human KM12 cells after 48 hrs by Sulforhodamine B assay. As to conditions: KM12, 48 h. The method in brief:
as §2

Another experiment relates to HOP-62. As to the kind of experiment: Growth inhibition of human HOP62 cells after 48 hrs by Sulforhodamine B assay. The following applies: HOP-62, 48 h. The essentials: as §2
The subject of another experiment is SK-MEL-2. As to the kind of experiment: Growth inhibition of human SK-MEL-2 cells after 48 hrs by Sulforhodamine B assay. The following applies: SK-MEL-2, 48 h. The method in brief: as §1
The next experiment relates to OVCAR-5. As to the kind of experiment: Growth inhibition of human OVCAR5 cells after 48 hrs by Sulforhodamine B assay. As to conditions: OVCAR-5, 48 h. The essentials: as §1
The next experiment relates to Hs-578T. As to the kind of experiment: Growth inhibition of human Hs578T cells after 48 hrs by Sulforhodamine B assay. The essentials: as §2
A further experiment has as its system CCRF-CEM. As to the kind of experiment: Growth inhibition of human CCRF-CEM cells after 48 hrs by Sulforhodamine B assay. The method in brief: as §2
A further experiment concerns SK-MEL-28. As to the kind of experiment: Growth inhibition of human SK-MEL-28 cells after 48 hrs by Sulforhodamine B assay. The following applies: SK-MEL-28, 48 h. The essentials:
as §1

A further experiment has as its system HOP-92. As to the kind of experiment: Growth inhibition of human HOP92 cells after 48 hrs by Sulforhodamine B assay. The following applies: HOP-92, 48 h. The essentials:
as §2

A further experiment deals with TK-10. As to the kind of experiment: Growth inhibition of human TK10 cells after 48 hrs by Sulforhodamine B assay. As to conditions: TK-10, 48 h. The method in brief: as §3
In another experiment the test system is NCI-H460. As to the kind of experiment: Growth inhibition of human NCI-H460 cells after 48 hrs by Sulforhodamine B assay. The following applies: NCI-H460, 48 h. The method in brief:
as §1

For a further experiment, the system named is MDA-MB-468. As to the kind of experiment: Growth inhibition of human MDA-MB-468 cells after 48 hrs by Sulforhodamine B assay. The following applies: MDA-MB-468, 48 h. The essentials: as §1
For another experiment, the system named is OVCAR-8. As to the kind of experiment: Growth inhibition of human OVCAR8 cells after 48 hrs by Sulforhodamine B assay. As to conditions: OVCAR-8, 48 h. The method in brief: as §1

Experimental findings from ChEMBL document CHEMBL2375304, “Synthesis and anticancer activity of novel 2-pyridyl hexahyrocyclooctathieno[2,3-d]pyrimidine derivatives” (2013) are described below.

What is called GI50 is the concentration at which growth is held to half of that of the control. Low values mean greater sensitivity of the cells, high ones lower sensitivity of the cells.

Turning to `NNc1nc(-c2ccccn2)nc2sc3c(c12)CCCCCC3`, the GI50 with NCI-H23 was 8.91 µM; in the experiment on COLO 205 it was 5.13 µM; with HT-29, 5.5 µM; in the experiment on OVCAR-3 it was 5.37 µM; with CAKI-1, 0.575 µM; in the experiment with UO-31 it was 1.02 µM. Besides, the GI50 with MDA-MB-231 is 12.6 µM; in the experiment on KM12, 6.46 µM; in the experiment on HOP-62, 8.51 µM; in the experiment on SK-MEL-2, 14.5 µM; with OVCAR-5 it was 8.71 µM; in the experiment with Hs-578T, 11 µM. The GI50 is 4.47 µM in the experiment with CCRF-CEM; 14.8 µM in the experiment on SK-MEL-28; 3.55 µM in the experiment with HOP-92; 9.12 µM in the experiment on TK-10; 4.17 µM with NCI-H460; 3.63 µM in the experiment with MDA-MB-468. Halving of growth with OVCAR-8 (GI50) required 4.37 µM.

In the case of `COc1ccc(N2CCN(c3nc(-c4ccccn4)nc4sc5c(c34)CCCCCC5)CC2)cc1`, the GI50 with NCI-H23 was 17 µM; with COLO 205, 5.62 µM; with HT-29, 5.01 µM; with OVCAR-3, 8.71 µM; in the experiment with CAKI-1, 5.37 µM; in the experiment with UO-31 it was 3.31 µM. Besides, the GI50 in the experiment with MDA-MB-231 is 50.1 µM; in the experiment on KM12, 5.13 µM; in the experiment with HOP-62, 11.5 µM; with SK-MEL-2 it was 18.2 µM; in the experiment on OVCAR-5, 51.3 µM; in the experiment on Hs-578T, 57.5 µM. Besides, the GI50 is 4.37 µM with CCRF-CEM; over 100 µM with SK-MEL-28; 3.24 µM in the experiment on HOP-92; over 100 µM in the experiment with TK-10; 4.68 µM with NCI-H460; 4.07 µM with MDA-MB-468. The compound also gave a GI50 in the experiment with OVCAR-8 of 5.25 µM.

As to `CN1CCN(c2nc(-c3ccncc3)nc3sc4c(c23)CCCCCC4)CC1`, the GI50 was 11.5 µM in the experiment with NCI-H23; 4.9 µM in the experiment on COLO 205; 4.79 µM in the experiment on HT-29; 13.5 µM in the experiment with OVCAR-3; 3.47 µM with CAKI-1; 1.58 µM in the experiment on UO-31. Further, the GI50 was 4.27 µM in the experiment with MDA-MB-231; 13.5 µM in the experiment on KM12; 6.46 µM in the experiment on HOP-62; 14.5 µM in the experiment with SK-MEL-2; 10.7 µM in the experiment with OVCAR-5; 2.29 µM in the experiment with Hs-578T. Also, the GI50 is 8.13 µM with CCRF-CEM; 12.6 µM with SK-MEL-28; 0.661 µM in the experiment with HOP-92; 6.76 µM with TK-10; 13.5 µM in the experiment with NCI-H460; 5.25 µM with MDA-MB-468. Besides, the concentration for 50% growth inhibition (GI50) with OVCAR-8 was 12.3 µM.

Consider `O=c1[nH]c(-c2ccccn2)nc2sc3c(c12)CCCCCC3`, for which the GI50 is 11 µM with NCI-H23; 5.89 µM in the experiment on COLO 205; 7.76 µM with HT-29; 8.51 µM in the experiment on OVCAR-3; 3.31 µM in the experiment with CAKI-1; 5.89 µM with UO-31. Also, the GI50 in the experiment with MDA-MB-231 is 8.71 µM; in the experiment on KM12, 4.07 µM; with HOP-62, 6.31 µM; with SK-MEL-2, over 100 µM; with OVCAR-5 it was 91.2 µM; with Hs-578T, 6.46 µM. Further, the GI50 is 0.912 µM in the experiment with CCRF-CEM; 6.03 µM in the experiment with SK-MEL-28; 3.89 µM in the experiment on HOP-92; over 100 µM in the experiment on TK-10; 1.91 µM in the experiment with NCI-H460; 1.66 µM in the experiment with MDA-MB-468. Moreover, the GI50 in the experiment on OVCAR-8 is 4.37 µM.
